Test results from ChEMBL document CHEMBL4270544, “Design, synthesis and biological evaluation of a novel tubulin inhibitor 7a3 targeting the colchicine binding site” (Eur J Med Chem, 2018).
Active and inactive are the calls of the source. The calls are words filed in the database; no cut-off is given here.

What was measured:
[1] = Cmax in C57 mouse at 50 mg/kg, ip administered as single dose by LC-MS/MS analysis; format: ADME, organism-based; design: dose 50 mg/kg, route intraperitoneal; conditions: in vivo
Method in brief: (§1)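 Male C57 mice, one intraperitoneal dose. Blood drawn from submaxillary vein at 0, 5, 15, 30 min and 1, 2, 4, 8, 12, 24 h. Plasma measured by LC/MS/MS in MRM mode with CA-4 as internal standard. Calibration by weighted linear regression over 0.01–500 ng/mL. Parameters obtained by non-compartmental analysis.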

[2] = Elimination rate constant in C57 mouse at 50 mg/kg, ip administered as single dose by LC-MS/MS analysis; format: ADME, organism-based; conditions: in vivo; method in brief: as §1
Mus musculus [3] = assay: Toxicity in Balb/c mouse xenografted with human SKOV3 cells assessed as pathological changes in liver at 50 mg/kg, ip administered every two days for three times by hematoxylin and eosin staining based assay; format: organism-based; conditions: in vivo
Method in brief: (§2)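 In SK-OV-3 xenografted Balb/c nude mice dosed 50 mg/kg intraperitoneally in 5% DMSO/olive oil every two days, three times, organs were collected and examined after H&E staining.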

[4] = Tmax in C57 mouse at 50 mg/kg, ip administered as single dose by LC-MS/MS analysis; format: ADME, organism-based; conditions: in vivo; method in brief: as §1
SK-OV-3 [5] = assay: Cell cycle arrest in human SKOV3 cells assessed as accumulation at G2/M phase at 80 nM after 24 hrs by propidium iodide staining based flow cytometry (reference value: 24.99%); format: functional
Method in brief: (§3)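 SK-OV-3 cells exposed to 40, 80 or 160 nM for 24 h, with untreated cells as control. Stained with PI and analysed by flow cytometry for phase distribution. Mean ± SEM of three independent experiments; t-test against control.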

SK-OV-3 [6] = assay: Induction of apoptosis in human SKOV3 cells assessed as live cells at 160 nM after 48 hrs by Annexin-V-FITC/propidium iodide staining based flow cytometry (reference value: 94.43%); format: functional
Mus musculus [7] = assay: Toxicity in Balb/c mouse xenografted with human SKOV3 cells assessed as pathological changes in lung at 50 mg/kg, ip administered every two days for three times by hematoxylin and eosin staining based assay; format: organism-based; conditions: in vivo; method in brief: as §2
SK-OV-3 [8] = assay: Inhibition of tubulin assembly in human SKOV3 cells assessed as disorganized microtubule polymerization at 10 to 1000 nM after 24 hrs by DAPI staining based immunofluorescence microscopic method; format: functional, cell-based
Method in brief: (§4)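 SK-OV-3 cells exposed to DMSO or 10, 100 or 1000 nM for 24 h. Fixed in methanol, stained with FITC anti-β-tubulin antibody, counterstained with DAPI, and imaged by confocal microscopy.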

[9] = Terminal half life in C57 mouse at 50 mg/kg, ip administered as single dose by LC-MS/MS analysis; format: ADME, organism-based; conditions: in vivo, read-out: beta t1/2 (converted); method in brief: as §1
CT26 = assay: Antiproliferative activity against mouse CT26 cells after 72 hrs by CCK8 assay; format: functional, cell-based; conditions: CT26, 72 h
Method in brief: (§5)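 CCK-8 proliferation assay with CA-4 as positive control. IC50 is the concentration giving 50% inhibition of proliferation. Mean ± SEM from three independent experiments.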

SK-OV-3 [10] = assay: Induction of apoptosis in human SKOV3 cells assessed as live cells at 80 nM after 48 hrs by Annexin-V-FITC/propidium iodide staining based flow cytometry (reference value: 94.43%); format: functional
SK-OV-3 [11] = assay: Antimigratory activity against human SKOV3 cells assessed as number of migrated cells at 50 nM after 24 hrs by crystal violet staining based transwell migration assay (reference value: 49.3 to 50.7); format: functional
SK-OV-3 [12] = assay: Inhibition of tubulin assembly in human SKOV3 cells assessed as disorganized spindle formation at 10 to 1000 nM after 24 hrs by DAPI staining based immunofluorescence microscopic method; format: functional, cell-based; method in brief: as §4
Bos taurus = species on record: Bos taurus; assay: Inhibition of bovine MAP-rich tubulin polymerization at 40 uM measured every 1 min for 30 mins relative to control
Method in brief: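 Purified tubulin polymerization followed at 37 °C by absorbance at 340 nm, read every 1 min for 30 min. Test concentrations 2.5, 10 and 40 µM. CA-4 at 10 µM served as positive control and DMSO (1%, v/v) as vehicle. Polymerization is expressed relative to the vehicle group.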

[13] = Mean residence time in C57 mouse at 50 mg/kg, ip administered as single dose by LC-MS/MS analysis; format: ADME, organism-based; conditions: in vivo; method in brief: as §1
Mus musculus [14] = assay: Area under the first moment curve (0 to infinity) in C57 mouse at 50 mg/kg, ip administered as single dose by LC-MS/MS analysis; format: ADME, organism-based; conditions: in vivo; method in brief: as §1
SK-OV-3 [15] = assay: Antimigratory activity against human SKOV3 cells assessed as number of migrated cells at 100 nM after 24 hrs by crystal violet staining based transwell migration assay (reference value: 49.3 to 50.7); format: functional
SK-OV-3 [16] = assay: Cell cycle arrest in human SKOV3 cells assessed as accumulation at S phase at 40 nM after 24 hrs by propidium iodide staining based flow cytometry (reference value: 18.09%); format: functional; method in brief: as §3
SK-OV-3 [17] = assay: Cell cycle arrest in human SKOV3 cells assessed as accumulation at G0/G1 phase at 160 nM after 24 hrs by propidium iodide staining based flow cytometry (reference value: 67.79%); format: functional; method in brief: as §3
SK-OV-3 [18] = assay: Cell cycle arrest in human SKOV3 cells assessed as accumulation at G0/G1 phase at 80 nM after 24 hrs by propidium iodide staining based flow cytometry (reference value: 67.79%); format: functional; method in brief: as §3
SK-OV-3 [19] = assay: Induction of apoptosis in human SKOV3 cells assessed as early apoptotic cells at 160 nM after 48 hrs by Annexin-V-FITC/propidium iodide staining based flow cytometry (reference value: 0.97%); format: functional
SK-OV-3 [20] = assay: Antiproliferative activity against human SKOV3 cells after 72 hrs by CCK8 assay; format: functional, cell-based; conditions: SK-OV-3, 72 h; method in brief: as §5
SK-OV-3 [21] = assay: Induction of apoptosis in human SKOV3 cells assessed as late apoptotic cells at 40 nM after 48 hrs by Annexin-V-FITC/propidium iodide staining based flow cytometry (reference value: 3.93%); format: functional
Mus musculus [22] = assay: Toxicity in Balb/c mouse xenografted with human SKOV3 cells assessed as pathological changes in heart at 50 mg/kg, ip administered every two days for three times by hematoxylin and eosin staining based assay; format: organism-based; conditions: in vivo; method in brief: as §2
SK-OV-3 [23] = assay: Induction of apoptosis in human SKOV3 cells assessed as late apoptotic cells at 160 nM after 48 hrs by Annexin-V-FITC/propidium iodide staining based flow cytometry (reference value: 3.93%); format: functional
SK-OV-3 [24] = assay: Cell cycle arrest in human SKOV3 cells assessed as accumulation at G0/G1 phase at 40 nM after 24 hrs by propidium iodide staining based flow cytometry (reference value: 67.79%); format: functional; method in brief: as §3
SK-OV-3 [25] = assay: Antimigratory activity against human SKOV3 cells assessed as wound closure at 160 nM after 24 hrs by microscopy based scratch wound assay (reference value: 79.5 +/- 2.8%); format: functional
[26] = AUC (0 to 24 hrs) in C57 mouse at 50 mg/kg, ip administered as single dose by LC-MS/MS analysis; format: ADME, organism-based; design: dose 50 mg/kg, time < 24 hr, route intraperitoneal; conditions: in vivo; method in brief: as §1

Cmax [1]: 882 ng/mL
k el [2]: 0.000117 s⁻¹
Tmax [4]: 0.25 h
half-life [9]: 1.67 h
IC50 (CT26): 58 nM
inhibition (Bos taurus): 85.3%
MRT [13]: 1.51 h
AUMC (Mus musculus [14]): 1785 hr.hr.ng/ml
IC50 (SK-OV-3 [20]): 17 nM
AUC(0-t) at 24 h [26]: 1140 ng·h/mL
Compound: CCOc1ccc(-c2cn(C)nc2-c2cc(OC)c(OC)c(OC)c2)cc1
Activity (Mus musculus [3]): Non-Toxic
Activity (SK-OV-3 [5]): 34.65%
Activity (SK-OV-3 [6]): 41.9%
Activity (Mus musculus [7]): Non-Toxic
inhibition (SK-OV-3 [8]): Active
Activity (SK-OV-3 [10]): 73.56%
Activity (SK-OV-3 [11]): 21.7
inhibition (SK-OV-3 [12]): Active
Activity (SK-OV-3 [15]): 18.3
Activity (SK-OV-3 [16]): 20.99%
Activity (SK-OV-3 [17]): 8.05%
Activity (SK-OV-3 [18]): 41.2%
Activity (SK-OV-3 [19]): 9.46%
Activity (SK-OV-3 [21]): 6.65%
Activity (Mus musculus [22]): Non-Toxic
Activity (SK-OV-3 [23]): 47.36%
Activity (SK-OV-3 [24]): 54.42%
Activity (SK-OV-3 [25]): 32.1%
